These results are taken from ChEMBL document CHEMBL1123855, “Synthesis of glycopyranosylphosphonate analogues of certain natural nucleoside diphosphate sugars as potential inhibitors of glycosyltransferases” (J Med Chem, 1987).

Assay [1] deals with L1210. Nature of the assay: In vitro antitumor activity was evaluated against L1210 leukemia cell lines; No activity. The class given is functional, cell-based. The note with it: Mus musculus.
Assay [2] relates to Vero. As to the kind of experiment: In vitro antiviral activity was evaluated against vero cell lines infected with visna virus; non toxic at concentrations as high as 50000 uM. The class given is functional, cell-based. The note with it: Chlorocebus sabaeus.
Assay [3] concerns Vero. Nature of the assay: In vitro antiviral activity was evaluated against vero cell lines infected with Parainfluenza virus type 3; non toxic at concentrations as high as 50000 uM. The assay is classed as functional, cell-based. The note with it: Chlorocebus sabaeus.
Assay [4] relates to Vero. Nature of the assay: In vitro antiviral activity was evaluated against vero cell lines infected with adenovirus type 2; non toxic at concentrations as high as 50000 uM. The assay is classed as functional, cell-based. Conditions: Chlorocebus sabaeus.
Assay [5] relates to Vero. As to the kind of experiment: In vitro antiviral activity was evaluated against vero cell lines infected with herpes simplex virus type-2; non toxic at concentrations as high as 50000 uM. The class given is functional, cell-based. The note with it: Chlorocebus sabaeus.
Assay [6] deals with WIL2. Nature of the assay: In vitro antitumor activity was evaluated against human B-lymphoblastic leukemia cell lines; no = No activity. The class given is functional, cell-based.
Assay [7] relates to CCRF-CEM. As to the kind of experiment: In vitro antitumor activity was evaluated against human T-lymphoblastic leukemia cell lines; no = No activity. The class given is functional, cell-based.
Assay [8] relates to Vero. Nature of the assay: In vitro antiviral activity was evaluated against vero cell lines infected with influenza virus; Slightly active at concentrations as high as 50000 uM. The note with it: Chlorocebus sabaeus. The assay is classed as functional, cell-based.
The test system of assay [9] is Vero. As to the kind of experiment: In vitro antiviral activity was evaluated against vero cell lines infected with rhino virus; non toxic at concentrations as high as 50000 uM. The assay is classed as functional, cell-based. The note with it: Chlorocebus sabaeus.
In assay [10] the target is N-acetyllactosaminide alpha-1,3-galactosyltransferase (Mus musculus) (UniProt P23336). As to the kind of experiment: Inhibition of galactosyltransferase activity secreted by L1210 leukemia cells grown in mouse peritoneal ascites at 50 ug/mL (89 uM). The class given is cell-based. In a few lines: (§1)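 Galactosyltransferase from cell-free ascites fluid of DBA/2J mice implanted 5-7 days earlier with 10^5 L1210 cells, cells removed by centrifugation. Medium: ovalbumin 1 mg/mL acceptor, 0.1 M cacodylate pH 7.0, 10 mM MnCl2, 2 mM AMP, inhibitor 20 or 50 ug/mL, UDP-galactose varied 1-80 uM plus UDP-[3H]galactose. 30 min, 37 °C. Stopped with PTA/HCl; washed precipitate scintillation-counted. Duplicates.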
Chain of N-acetyllactosaminide alpha-1,3-galactosyltransferase (Mus musculus) (P23336 whole entry): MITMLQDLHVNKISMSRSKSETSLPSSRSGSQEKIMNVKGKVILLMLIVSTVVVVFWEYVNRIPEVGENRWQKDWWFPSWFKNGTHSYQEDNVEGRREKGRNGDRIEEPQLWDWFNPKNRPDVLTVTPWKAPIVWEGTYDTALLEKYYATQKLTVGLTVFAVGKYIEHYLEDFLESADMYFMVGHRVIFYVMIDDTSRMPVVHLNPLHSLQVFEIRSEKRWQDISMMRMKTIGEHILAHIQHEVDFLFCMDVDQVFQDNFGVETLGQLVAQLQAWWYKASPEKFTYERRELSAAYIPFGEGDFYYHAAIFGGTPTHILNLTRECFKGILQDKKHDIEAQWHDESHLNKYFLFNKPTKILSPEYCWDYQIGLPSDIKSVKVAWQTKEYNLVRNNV

For assay [11] the target is unchanged. Nature of the assay: Inhibition of galactosyltransferase activity secreted by L1210 leukemia cells grown in mouse peritoneal ascites at 20 ug/mL (35 uM). The assay is classed as cell-based. In a few lines:
as §1

In assay [12] the test system is WIL2. Nature of the assay: In vitro antitumor activity was evaluated against human B-lymphoblastic leukemia cell lines; Slight activity. The assay is classed as functional, cell-based.
Assay [13] has as its system CCRF-CEM. As to the kind of experiment: In vitro antitumor activity was evaluated against human T-lymphoblastic leukemia cell lines; Slight activity. The class given is functional, cell-based.

SMILES strings stand for the structures. The source made the active and inactive calls. The calls are words filed in the database; no cut-off is given here.

For the compound `O=P(O)(O)[C@H]1O[C@@H](CO)[C@@H](O)[C@H](O)[C@@H]1O`, the Cytotoxiciy entry in assay [1], in [6] and in assay [7] was “No activity” each time. Moreover, the result in assay [2], in assay [3], in assay [4], in assay [5] and in [8] was inactive. In addition, the Activity result in assay [9] is “Slightly active”.

In general, inhibition refers to the relative decrease from the control value, in per cent. The low end stands for a weak effect, the high end for a strong effect. On to `O=c1ccn(C2O[C@H](COP(=O)(O)OP(=O)(O)C3O[C@H](CO)[C@@H](O)[C@H](O)[C@H]3O)[C@@H](O)[C@H]2O)c(=O)[nH]1` (stereo partly drawn), for which the inhibition was 58% in [10] and 50% in [11].

Regarding `Nc1ncnc2c1ncn2C1O[C@H](COP(=O)(O)OP(=O)(O)C2O[C@H](CO)[C@@H](O)[C@H](O)[C@H]2O)[C@@H](O)[C@H]1O` (stereo partly drawn), the Cytotoxiciy result is “No activity” in assay [1], “Weak activity” in assay [12] and “Weak activity” in [13]. Moreover, the outcome in [2], in assay [3], in [4], in assay [5] and in assay [9] was inactive.

With `O=P(O)(O)[C@H]1O[C@@H](CO)[C@H](O)[C@H](O)[C@@H]1O` (stereo in doubt; 19), the Cytotoxiciy result in assay [1], in assay [6] and in assay [7] was “No activity” in each case. The result in assay [2], in assay [3], in assay [4], in assay [5] and in assay [9] was inactive.

Turning to `CC(=O)OP(=O)(O)C1OC(COCc2ccccc2)C(OCc2ccccc2)C(OCc2ccccc2)C1OCc1ccccc1` (stereo not drawn), the Cytotoxiciy result in [1], in [6] and in [7] was “No activity” each time. For the same compound, the result in [2], in assay [3], in assay [4], in assay [5] and in assay [9] was inactive.

With `O=P(O)(O)[C@H]1O[C@@H](CO)[C@H](O)[C@H](O)[C@@H]1O` (stereo in doubt; 17), the Cytotoxiciy entry in assay [1], in assay [6] and in [7] was “No activity” in each case. The outcome in assay [2], in assay [3], in assay [4], in [5] and in assay [9] was inactive.
